The source of these data is ChEMBL document CHEMBL5252566, “Antioxidant mechanisms and products of four 4',5,7-trihydroxyflavonoids with different structural types” (RSC Med Chem, 2023).

Holding throughout (format): functional
In assay [1] the test system is HT-22. Briefly: Antioxidant activity in mouse HT-22 cells assessed as OH scavenging activity measured for 24 hrs by CCK-8 analysis. The essentials: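 HT22 cells are grown in DMEM/10% FBS at 37 °C, 5% CO2, seeded at 1 × 10^4 per well and left to adhere for 24 h. They are pretreated with sample at 50 μM final for 24 h (model group: medium), then exposed to Fenton reagent (200 μM H2O2 + 200 μM FeCl2) for 24 h. Medium is removed and CCK-8 added for 2 h; survival from A450, five wells per sample.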

The nature of assay [2]: Antioxidant activity assessed as oxygen scavenging activity measured every 30 sec for 5 min by UV-vis spectrophotometer analysis. Summed up: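 Superoxide generation uses pyrogallol autoxidation: sample plus pyrogallol (60 mM stock in 1 mM HCl) in 0.05 M Tris-HCl, pH 7.4. A325 is recorded every 30 s for 5 min. Scavenging comes from the absorbance increase over 5 min relative to no-sample control; IC50 from dose–response curve, mean ± SD (n = 3).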

Assay [3] can be described thus: Antioxidant activity assessed as DPPH radical scavenging activity incubated for 30 mins under dark condition by microplate reader analysis. Summed up: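 The radical solution is made from […] methanol solution and mixed with sample dissolved in methanol (ultrasonication at 40 °C). Incubation is 30 min dark at room temperature with read-out at A519. % scavenging vs no-sample blank; IC50 (final concentration giving 50% scavenging) from dose–response curve by linear regression, mean ± SD (n = 3).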
On the technique in general: The DPPH test is a chemical assay of radical scavenging.

Assay [4] can be described thus: Antioxidant activity assessed as ABTS radical cation scavenging activity incubated for 10 mins under dark condition by microplate reader analysis. The essentials: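 ABTS˙+ is generated from 7.4 mM (NH4)2ABTS and 2.6 mM K2S2O8 solutions mixed 1:1 and kept dark at 27 °C for 12 h. It is diluted about 1:20 with water, then mixed with methanolic samples for 10 min dark at 27 °C and read at A734. % scavenging vs no-sample blank; IC50 from dose–response curve by linear regression, mean ± SD (n = 3).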

Assay [5] relates to HT-22. Briefly: Antioxidant activity in mouse HT-22 cells assessed as OH scavenging activity by chromogenic analysis. Also on record: concentration or dose not given beside the values.

One may read the IC50 as the midpoint of a concentration-inhibition curve. For `O=c1c(O)c(-c2ccc(O)cc2)oc2cc(O)cc(O)c12` [KAEMPFEROL], the Activity in the assay with HT-22 [1] amounted to 69.4%; with HT-22 [5] it was 74.46%. Besides, the figures for the IC50 in assay [2], in assay [3] and in assay [4] were 81.6 µM, 15.5 µM and 4.73 µM, respectively.

Take `O=c1c(-c2ccc(O)cc2)coc2cc(O)cc(O)c12` [GENISTEIN]: the Activity in the assay on HT-22 [1] is 68.54%; in the assay with HT-22 [5] it was 36.39%. The IC50 in assay [2] was 88.8 µM; in assay [3], 1230 µM; in assay [4] it was 10.2 µM.

In the case of `O=C1C[C@@H](c2ccc(O)cc2)Oc2cc(O)cc(O)c21` [NARINGENIN], the Activity in the assay on HT-22 [1] was found to be 80.65%; in the assay on HT-22 [5], 33.85%. The IC50 in assay [2] turned out to be 24.2 µM; in assay [3], 1730 µM; in assay [4] it was 13 µM.

Consider `O=C1O[C@H]([C@@H](O)CO)C(O)=C1O` [ASCORBIC ACID], for which the Activity in the assay with HT-22 [5] came to 84.27%.

`Cc1c(C)c2c(c(C)c1O)CCC(C)(C(=O)O)O2` (centres undefined) [TROLOX]: the IC50 in assay [2] was 963 µM; in assay [3] it was 19.8 µM; in assay [4] it was 10.3 µM.

For `O=c1cc(-c2ccc(O)cc2)oc2cc(O)cc(O)c12` [APIGENIN], the Activity was found to be 73.32% with HT-22 [1] and 33.26% with HT-22 [5]. Besides, the IC50 in assay [2] is 68.9 µM; in assay [3], 2760 µM; in assay [4] it was 18.2 µM.
